Assay results taken from ChEMBL document CHEMBL3414543, “Novel series of benzoquinones with high potency against 5-lipoxygenase in human polymorphonuclear leukocytes” (Eur J Med Chem, 2015).

What was measured:
[1] = molecular target: T1, Polyunsaturated fatty acid 5-lipoxygenase (Homo sapiens, UniProt P09917); assay: Inhibition of 5-LOX in A23187-stimulated human blood PMNL assessed as reduction in lipoxygenase products formation in presence of arachidonic acid pre-incubated for 15 mins followed by stimulation with A23187 for 10 mins by RP-HPLC based cell based assay
T1 sequence (P09917 whole entry): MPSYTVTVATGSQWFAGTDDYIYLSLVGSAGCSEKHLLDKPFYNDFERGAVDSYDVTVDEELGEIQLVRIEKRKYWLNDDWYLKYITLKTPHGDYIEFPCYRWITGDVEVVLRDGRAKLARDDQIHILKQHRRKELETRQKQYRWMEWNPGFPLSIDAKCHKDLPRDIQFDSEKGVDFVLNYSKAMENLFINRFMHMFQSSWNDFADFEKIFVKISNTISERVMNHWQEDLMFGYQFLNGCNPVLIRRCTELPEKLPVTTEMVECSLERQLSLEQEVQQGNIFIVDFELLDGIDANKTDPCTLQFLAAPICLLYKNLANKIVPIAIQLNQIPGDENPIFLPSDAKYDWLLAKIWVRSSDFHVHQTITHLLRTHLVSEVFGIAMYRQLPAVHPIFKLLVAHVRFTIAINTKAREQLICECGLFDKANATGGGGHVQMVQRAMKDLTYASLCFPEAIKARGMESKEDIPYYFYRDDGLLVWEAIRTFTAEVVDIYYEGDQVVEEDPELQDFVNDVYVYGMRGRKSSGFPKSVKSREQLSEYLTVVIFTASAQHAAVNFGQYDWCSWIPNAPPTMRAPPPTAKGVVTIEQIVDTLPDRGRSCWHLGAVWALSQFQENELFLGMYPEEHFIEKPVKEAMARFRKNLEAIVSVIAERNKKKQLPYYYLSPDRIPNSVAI
Outline: (§1)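 Human PMNL (5 × 10⁶ in 1 ml PBS pH 7.4, 1 mg/ml glucose, 1 mM CaCl₂), preincubated 15 min at 37 °C with compound or 0.1% DMSO, then stimulated 10 min at 37 °C with A23187, with or without AA. 5-LO products measured. Values are mean ± S.E. of 3–4 independent experiments. IC₅₀ read graphically from 4–5 concentrations.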

[2] = molecular target: T2, Polyunsaturated fatty acid lipoxygenase ALOX15 (Homo sapiens) (UniProt P16050); assay: Inhibition of 15-LOX-1 in human blood PMNL assessed as remaining activity by measuring 15-HETE synthesis at 10 uM
T2 sequence (whole entry): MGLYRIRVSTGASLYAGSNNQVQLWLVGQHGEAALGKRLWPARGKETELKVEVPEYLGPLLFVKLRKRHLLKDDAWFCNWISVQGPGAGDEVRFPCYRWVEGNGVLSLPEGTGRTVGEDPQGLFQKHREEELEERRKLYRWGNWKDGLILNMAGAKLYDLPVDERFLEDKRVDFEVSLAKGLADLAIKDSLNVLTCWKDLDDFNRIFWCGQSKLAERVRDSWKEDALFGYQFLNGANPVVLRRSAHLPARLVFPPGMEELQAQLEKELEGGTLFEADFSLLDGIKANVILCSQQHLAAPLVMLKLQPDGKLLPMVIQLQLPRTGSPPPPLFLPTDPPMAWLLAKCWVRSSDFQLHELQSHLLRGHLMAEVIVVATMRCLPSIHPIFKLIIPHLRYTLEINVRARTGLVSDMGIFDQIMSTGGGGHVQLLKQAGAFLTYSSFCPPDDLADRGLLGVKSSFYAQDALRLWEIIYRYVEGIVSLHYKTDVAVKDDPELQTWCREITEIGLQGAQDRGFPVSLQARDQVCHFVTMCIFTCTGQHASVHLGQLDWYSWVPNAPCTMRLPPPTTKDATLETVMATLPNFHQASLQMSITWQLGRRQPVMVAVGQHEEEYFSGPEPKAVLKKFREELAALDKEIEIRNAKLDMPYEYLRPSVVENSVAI
Outline: (§2)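 PMNL isolated from heparinized blood of fasted healthy donors by dextran sedimentation and Nycoprep centrifugation, with hypotonic lysis of erythrocytes. Cells at 5 × 10⁶ in 1 ml PBS pH 7.4 with 1 mg/ml glucose and 1 mM CaCl₂, preincubated 15 min at 37 °C with compound or 0.1% DMSO vehicle, then stimulated 10 min at 37 °C. 12-HETE or 15-HETE formation measured.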

[3] = molecular target: T3, Polyunsaturated fatty acid 5-lipoxygenase (Homo sapiens) (UniProt P09917); assay: Inhibition of 5-LOX in A23187-stimulated human blood PMNL assessed as remaining activity by measuring lipoxygenase products formation at 10 uM in presence of arachidonic acid pre-incubated for 15 mins followed by stimulation with A23187 for 10 mins by RP-HPLC based cell based assay; outline: as §1
T3 sequence (whole entry): T1 sequence (P09917 whole entry)

[4] = molecular target: T1, Polyunsaturated fatty acid 5-lipoxygenase; assay: Inhibition of human recombinant 5-LOX expressed in Escherichia coli BL21 incubated for 10 mins in presence of arachidonic acid by RP-HPLC based cell-free assay
Outline: (§3)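 Recombinant human 5-LO, semi-purified from a 40,000 × g lysate supernatant on ATP-agarose, diluted in ice-cold PBS with 1 mM EDTA and 1 mM ATP. Preincubated 10 min at 4 °C with compound or 0.1% DMSO, warmed 30 s at 37 °C, then started with 2 mM CaCl₂ plus 20 µM AA. Reaction 10 min at 37 °C, stopped with cold methanol, products by RP-HPLC. IC₅₀ from 4–5 concentrations.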

[5] = molecular target: T1, Polyunsaturated fatty acid 5-lipoxygenase; assay: Inhibition of 5-LOX in A23187-stimulated human blood PMNL assessed as reduction in lipoxygenase products formation pre-incubated for 15 mins followed by stimulation with A23187 for 10 mins by RP-HPLC based cell based assay; outline: as §1
[6] = molecular target: T3, Polyunsaturated fatty acid 5-lipoxygenase (Homo sapiens); assay: Inhibition of human recombinant 5-LOX expressed in Escherichia coli BL21 assessed as remaining activity at 10 uM incubated for 10 mins in presence of arachidonic acid by RP-HPLC based cell-free assay; outline: as §3
[7] = molecular target: T4, Polyunsaturated fatty acid lipoxygenase ALOX12 (Homo sapiens) (UniProt P18054); assay: Inhibition of 12-LOX in human blood PMNL assessed as remaining activity by measuring 12-HETE synthesis at 10 uM; outline: as §2
T4 sequence (whole entry): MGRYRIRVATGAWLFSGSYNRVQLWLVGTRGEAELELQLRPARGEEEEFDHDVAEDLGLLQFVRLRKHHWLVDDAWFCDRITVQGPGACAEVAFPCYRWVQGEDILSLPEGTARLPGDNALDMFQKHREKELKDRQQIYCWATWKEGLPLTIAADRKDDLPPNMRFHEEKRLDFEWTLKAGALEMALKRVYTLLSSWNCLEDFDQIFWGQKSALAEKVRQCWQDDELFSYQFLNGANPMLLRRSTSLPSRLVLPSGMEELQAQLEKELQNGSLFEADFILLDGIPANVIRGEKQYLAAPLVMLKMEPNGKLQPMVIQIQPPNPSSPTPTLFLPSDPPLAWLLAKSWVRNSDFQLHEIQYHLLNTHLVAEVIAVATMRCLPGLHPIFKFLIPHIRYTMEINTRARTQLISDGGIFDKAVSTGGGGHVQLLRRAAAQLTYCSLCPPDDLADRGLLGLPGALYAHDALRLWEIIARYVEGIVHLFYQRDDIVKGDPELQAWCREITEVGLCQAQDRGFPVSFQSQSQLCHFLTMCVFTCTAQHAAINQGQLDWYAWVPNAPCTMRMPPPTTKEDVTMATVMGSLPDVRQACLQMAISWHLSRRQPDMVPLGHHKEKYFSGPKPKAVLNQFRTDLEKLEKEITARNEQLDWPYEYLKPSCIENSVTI

[8] = molecular target: T3, Polyunsaturated fatty acid 5-lipoxygenase (Homo sapiens); assay: Inhibition of 5-LOX in A23187-stimulated human blood PMNL assessed as remaining activity by measuring lipoxygenase products formation at 10 uM pre-incubated for 15 mins followed by stimulation with A23187 for 10 mins by RP-HPLC based cell based assay; outline: as §1
Homo sapiens [9] = species on record: Homo sapiens; assay: Selectivity index, ratio of inhibition for 12-LOX in human blood PMNL to IC50 for 5-LOX in human blood PMNL
Homo sapiens [10] = species on record: Homo sapiens; assay: Selectivity index, ratio of inhibition for […] in human blood PMNL to IC50 for 5-LOX in human blood PMNL
[11] = molecular target: T3, Polyunsaturated fatty acid 5-lipoxygenase (Homo sapiens); assay: Potency index, ratio of IC50 for human 5-LOX by intact cell based assay to IC50 for human 5-LOX by cell free assay
[12] = molecular target: T1, Polyunsaturated fatty acid 5-lipoxygenase; assay: Inhibition of human 5-LOX by cell free assay
[13] = molecular target: T1, Polyunsaturated fatty acid 5-lipoxygenase; assay: Inhibition of human 5-LOX by intact cell based assay

| Compound | IC50 [1] [nM] | Activity [2] [%] | Activity [3] [%] | IC50 [4] [nM] | IC50 [5] [nM] | Activity [6] [%] | Activity [7] [%] | Activity [8] [%] | Selectivity Index (Homo sapiens [9]) | Selectivity Index (Homo sapiens [10]) | Ratio IC50 [11] | IC50 [12] [nM] | IC50 [13] [nM] |
| --- | --- | --- | --- | --- | --- | --- | --- | --- | --- | --- | --- | --- | --- |
| COC1=CC(=O)C(O)=C(C/C=C(\C)CCC=C(C)C)C1=O | > 10000 | 112 | 65.9 | > 10000 | 4100 | 73.6 | 101 | – | – | – | – | – | – |
| CCCCCCCCCCCCCCCCC1=C(O)C(=O)C=C(O)C1=O | > 10000 | 105 | 80.5 | 190 | > 10000 | – | 117 | 88 | – | – | – | – | – |
| CCCCCCC1=C(O)C(=O)C=C(O)C1=O | > 10000 | 89.8 | 79.9 | 4000 | > 10000 | – | 105 | 134 | – | – | – | – | – |
| CCCCCCCCCCCCCCCCC1=C(O)C(=O)C=C(OC)C1=O | 1100 | 119 | – | > 10000 | 1000 | 60.1 | 138 | – | – | – | – | – | – |
| CCCCC1=C(OC)C(OC)=CC(=O)C1=O | 5100 | 129 | – | > 10000 | 2200 | 82.9 | 85.8 | – | – | – | – | – | – |
| CCCCCCCCC1=C(O)C(=O)C=C(O)C1=O | > 10000 | 88.9 | 80.1 | 380 | > 10000 | – | 75.7 | 53.5 | – | – | – | – | – |
| CCCCCCCCCCCCCCCC1=C(OC)C(OC)=CC(=O)C1=O | > 10000 | 115 | 66.8 | 620 | > 10000 | – | 88.9 | 57.6 | – | – | – | – | – |
| CCCCC1=C(O)C(=O)C=C(O)C1=O | > 10000 | 82.3 | 92.8 | > 10000 | > 10000 | 65.4 | 93.3 | 93.5 | – | – | – | – | – |
| CCCCCCCCC1=C(O)C(=O)C=C(OC)C1=O | > 10000 | 105 | 72.9 | 3000 | > 10000 | – | 86.8 | 73.5 | – | – | – | – | – |
| CC(C)=CCC/C(C)=C/CC/C(C)=C/CC1=C(O)C(=O)C=C(O)C1=O | > 10000 | 95.2 | 66.6 | 2500 | > 10000 | – | 78.3 | 85.8 | – | – | – | – | – |
| CCCCCCCCCCCCCC1=C(OC)C(OC)=CC(=O)C1=O | 50 | 137 | – | 80 | 120 | – | 78.5 | – | > 66 | > 66 | – | – | – |
| CCCCCCC1=C(O)C(=O)C=C(OC)C1=O | > 10000 | 65.8 | 64.1 | > 10000 | > 10000 | 71.1 | 44.5 | 68.9 | – | – | – | – | – |
| CCCCCCCCCCCC1=C(O)C(=O)C=C(O)C1=O [EMBELIN] | 3500 | 91.5 | – | 60 | 1700 | – | 74.9 | – | – | – | 13 | 60 | 800 |
| CCCCC1=C(O)C(=O)C=C(OC)C1=O | > 10000 | 112 | 95.7 | > 10000 | > 10000 | 70.5 | 91.2 | 86 | – | – | – | – | – |
| CC(C)=CCC/C(C)=C/CC1=C(O)C(=O)C=C(O)C1=O | > 10000 | 92 | 81.9 | 1800 | > 10000 | – | 80.5 | 114 | – | – | – | – | – |
| CCCCCCCCCCCC1=C(OC)C(OC)=CC(=O)C1=O | 100 | 105 | – | 90 | 60 | – | 236 | – | > 66 | > 66 | – | – | – |
| CCCCCCCCCCCCCCCCC1=C(OC)C(=O)C=C(OC)C1=O | 3500 | 97.8 | – | 1600 | > 10000 | – | 121 | 80.1 | – | – | – | – | – |
| CCCCCCCCCCCCC1=C(OC)C(OC)=CC(=O)C1=O | 150 | 133 | – | 130 | 29 | – | 135 | – | > 66 | > 66 | – | – | – |
| CCCCCCCCCCC1=C(OC)C(OC)=CC(=O)C1=O | 70 | 148 | – | 130 | 40 | – | 133 | – | > 66 | > 66 | – | – | – |
